# Data published in ChEMBL document CHEMBL3877264, “Quinolidene-rhodanine conjugates: Facile synthesis and biological evaluation” (Eur J Med Chem, 2017).
# Key:
# [1] = Cytotoxicity against primary HUVEC measured after 48 hrs by MTT assay; type: toxicity, cell-based; conditions: human
# [2] = tested on: Mycobacterium tuberculosis; assay: Growth inhibition of Mycobacterium tuberculosis H37Ra ATCC 25177 at dormant stage at 100 ug/ml measured after 12 days by XTT dye based two fold dilution method relative to control; type: functional; conditions: H37Ra ATCC 25177, 288 h, read-out: GI
# How it was run: (§1)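 MTB H37Ra was grown in Dubos medium, then exposed in Mycobacterium pheli minimal medium (pH 6.6) to compounds dissolved in DMSO. The assay ended on day 8 (active) or day 12 (dormant). Viable cells were measured by XTT reduction menadione assay at 470 nm, blank-corrected, relative to vehicle control. Triplicates were expressed as mean ± SD. MIC came from dose-response curves.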
# [3] = Cytotoxicity against […]-differentiated human THP1 cells assessed as growth inhibition at 100 ug/ml measured after 48 hrs by MTT assay relative to control; type: toxicity, cell-based, THP-1; conditions: read-out: GI
# How it was run: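 MTT assay with 48 h compound exposure. THP-1 macrophages made by 24 h PMA treatment. Each concentration tested in triplicate in one experiment. % cytotoxicity = (control−test)/(control−blank)×100, with control = cells + DMSO and blank = medium without cells. IC50 from % survival versus concentration plots.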
# [4] = Selectivity index, ratio of GI50 for […]-differentiated human THP1 cells to MIC for Mycobacterium tuberculosis H37Ra ATCC 25177 at dormant stage; type: toxicity, cell-based, THP-1; conditions: read-out: Selectivity Index
# How it was run: (§2)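 SI is the cell-line GI50 divided by the dormant-stage mycobacterial MIC. […] THP-1 macrophages were PMA-differentiated for 24 h.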
# [5] = tested on: Mycobacterium tuberculosis; assay: Growth inhibition of Mycobacterium bovis BCG ATCC 35743 at dormant stage at 100 ug/ml measured after 12 days by nitrate reductase dye based two fold dilution method relative to control; type: functional; conditions: BCG str. ATCC 35743, 288 h, read-out: GI
# How it was run: (§3)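 M. bovis BCG was grown in Dubos medium and assayed in Mycobacterium pheli minimal medium (pH 6.6), with compounds from DMSO stocks. Incubation lasted 8 days for active and 12 days for dormant cultures. Viability was read by nitrate reductase at 540 nm against cell-free blanks, with vehicle set as 100% growth. Primary screen was at 30, 10 and 3 µg/ml, in triplicate, mean ± SD. MIC was taken from dose-response curves.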
# [6] = Cytotoxicity against human PANC1 cells measured after 48 hrs by MTT assay; type: toxicity, cell-based, PANC-1
# [7] = Cytotoxicity against human A549 cells assessed as growth inhibition at 100 ug/ml measured after 48 hrs by MTT assay relative to control; type: toxicity, cell-based; conditions: read-out: GI
# [8] = tested on: Mycobacterium tuberculosis; assay: Growth inhibition of Mycobacterium bovis BCG ATCC 35743 at dormant stage at 10 ug/ml measured after 12 days by nitrate reductase dye based two fold dilution method relative to control; type: functional; conditions: BCG str. ATCC 35743, 288 h, read-out: GI; how it was run: as §3
# [9] = tested on: Mycobacterium tuberculosis; assay: Growth inhibition of Mycobacterium bovis BCG ATCC 35743 at dormant stage measured after 12 days by nitrate reductase dye based two fold dilution method; type: functional; conditions: BCG str. ATCC 35743, 288 h; how it was run: as §3
# [10] = tested on: Mycobacterium tuberculosis; assay: Growth inhibition of Mycobacterium bovis BCG ATCC 35743 at dormant stage at 50 ug/ml measured after 12 days by nitrate reductase dye based two fold dilution method relative to control; type: functional; conditions: BCG str. ATCC 35743, 288 h, read-out: GI; how it was run: as §3
# [11] = tested on: Mycobacterium tuberculosis; assay: Growth inhibition of Mycobacterium tuberculosis H37Ra ATCC 25177 at active stage at 12.5 ug/ml measured after 8 days by XTT dye based two fold dilution method relative to control; type: functional; conditions: H37Ra ATCC 25177, 192 h, read-out: GI
# Staphylococcus aureus = assay: Antibacterial activity against of Staphylococcus aureus NCIM 2010 measured after 12 hrs; type: functional; conditions: NCIM 2010, 12 h
# How it was run: (§4)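 Bacteria grown in LB at 37 °C and 180 rpm to OD 1. Compounds added to wells, then 0.1% inoculum of 1 OD culture (620 nm). Growth read as OD at 620 nm after 8 h for gram-negative and after 12 h for gram-positive strains.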
# Pseudomonas fluorescens [12] = assay: Growth inhibition of Pseudomonas fluorescens NCIM 2036 at 10 ug/ml measured after 8 hrs relative to control; type: functional; conditions: NCIM 2036, 8 h, read-out: GI; how it was run: as §4
# Bacillus subtilis [13] = assay: Growth inhibition of Bacillus subtilis NCIM 2079 at 10 ug/ml measured after 12 hrs relative to control; type: functional; conditions: NCIM 2079, 12 h, read-out: GI; how it was run: as §4
# [14] = tested on: Mycobacterium tuberculosis; assay: Growth inhibition of Mycobacterium tuberculosis H37Ra ATCC 25177 at dormant stage at 3.13 ug/ml measured after 12 days by XTT dye based two fold dilution method relative to control; type: functional; conditions: H37Ra ATCC 25177, 288 h, read-out: GI; how it was run: as §1
# Pseudomonas fluorescens [15] = assay: Growth inhibition of Pseudomonas fluorescens NCIM 2036 at 3 ug/ml measured after 8 hrs relative to control; type: functional; conditions: NCIM 2036, 8 h, read-out: GI; how it was run: as §4
# Pseudomonas fluorescens [16] = assay: Antibacterial activity against Pseudomonas fluorescens NCIM 2036 measured after 8 hrs; type: functional; conditions: NCIM 2036, 8 h; how it was run: as §4
# [17] = tested on: Mycobacterium tuberculosis; assay: Growth inhibition of Mycobacterium tuberculosis H37Ra ATCC 25177 at active stage at 100 ug/ml measured after 8 days by XTT dye based two fold dilution method relative to control; type: functional; conditions: H37Ra ATCC 25177, 192 h, read-out: GI; how it was run: as §1
# [18] = tested on: Mycobacterium tuberculosis; assay: Growth inhibition of Mycobacterium bovis BCG ATCC 35743 at active stage at 0.78 ug/ml measured after 8 days by nitrate reductase dye based two fold dilution method relative to control; type: functional; conditions: BCG str. ATCC 35743, 192 h, read-out: GI; how it was run: as §3
# Escherichia coli [19] = assay: Growth inhibition of Escherichia coli NCIM 2688 at 10 ug/ml measured after 8 hrs relative to control; type: functional; conditions: NCIM 2688, 8 h, read-out: GI; how it was run: as §4
# Escherichia coli [20] = assay: Growth inhibition of Escherichia coli NCIM 2688 at 30 ug/ml measured after 8 hrs relative to control; type: functional; conditions: NCIM 2688, 8 h, read-out: GI; how it was run: as §4
# [21] = tested on: Mycobacterium tuberculosis; assay: Growth inhibition of Mycobacterium bovis BCG ATCC 35743 at active stage at 25 ug/ml measured after 8 days by nitrate reductase dye based two fold dilution method relative to control; type: functional; conditions: BCG str. ATCC 35743, 192 h, read-out: GI; how it was run: as §3
# [22] = Selectivity index, ratio of GI50 for human PANC1 cells to MIC for Mycobacterium tuberculosis H37Ra ATCC 25177 at dormant stage; type: toxicity, cell-based, PANC-1; conditions: read-out: Selectivity Index; how it was run: as §2
# Candida albicans = assay: Antifungal activity against Candida albicans NCIM 3471 by standard agar method; type: functional
# How it was run: (§5)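 MICs determined by standard agar method; DMSO as solvent control.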
# [23] = Antifungal activity against Fusarium oxysporum NCIM 1332 by standard agar method; type: functional; how it was run: as §5
# [24] = tested on: Mycobacterium tuberculosis; assay: Growth inhibition of Mycobacterium tuberculosis H37Ra ATCC 25177 at dormant stage at 0.78 ug/ml measured after 12 days by XTT dye based two fold dilution method relative to control; type: functional; conditions: H37Ra ATCC 25177, 288 h, read-out: GI; how it was run: as §1
# Bacillus subtilis [25] = assay: Growth inhibition of Bacillus subtilis NCIM 2079 at 3 ug/ml measured after 12 hrs relative to control; type: functional; conditions: NCIM 2079, 12 h, read-out: GI; how it was run: as §4
# [26] = tested on: Mycobacterium tuberculosis; assay: Growth inhibition of Mycobacterium bovis BCG ATCC 35743 at active stage measured after 8 days by nitrate reductase dye based two fold dilution method; type: functional; conditions: BCG str. ATCC 35743, 192 h; how it was run: as §3
# [27] = Selectivity index, ratio of GI50 for human A549 cells to MIC for Mycobacterium tuberculosis H37Ra ATCC 25177 at dormant stage; type: toxicity, cell-based; conditions: read-out: Selectivity Index; how it was run: as §2
# [28] = tested on: Mycobacterium tuberculosis; assay: Growth inhibition of Mycobacterium tuberculosis H37Ra ATCC 25177 at dormant stage at 1.56 ug/ml measured after 12 days by XTT dye based two fold dilution method relative to control; type: functional; conditions: H37Ra ATCC 25177, 288 h, read-out: GI; how it was run: as §1
smiles,measurement,setting,value
O=C1NC(=S)S/C1=C\c1cc2cc(F)ccc2nc1Cl,GI50 at 48 h,[1],> 100 µg/mL
same,inhibition of growth at 100 µg/mL,[2],97.3%
same,"inhibition at 48 h, 100 ug/ml",[3],19.2%
same,selectivity ratio,[4],5.6
same,inhibition of growth at 100 µg/mL,[5],98.5%
same,GI50 at 48 h,[6],> 100 µg/mL
same,"inhibition at 48 h, 100 ug/ml",[7],40%
same,inhibition of growth at 10 µg/mL,[8],16.9%
same,IC50,[9],3.9 µg/mL
same,IC90,[9],5.2 µg/mL
same,inhibition of growth at 50 µg/mL,[10],100%
same,inhibition of growth at 12.5 µg/mL,[11],99.9%
same,MIC,Staphylococcus aureus,22.6 µg/mL
same,inhibition of growth at 10 µg/mL,Pseudomonas fluorescens [12],54.6%
same,inhibition of growth at 10 µg/mL,Bacillus subtilis [13],2.58%
same,inhibition of growth at 3.13 µg/mL,[14],28.4%
same,inhibition of growth at 3 µg/mL,Pseudomonas fluorescens [15],29.3%
same,MIC,Pseudomonas fluorescens [16],> 30 µg/mL
same,inhibition of growth at 100 µg/mL,[17],101%
same,inhibition of growth at 0.78 µg/mL,[18],-54.6%
same,inhibition of growth at 10 µg/mL,Escherichia coli [19],27.5%
same,inhibition of growth at 30 µg/mL,Escherichia coli [20],46.4%
same,inhibition of growth at 25 µg/mL,[21],99%
same,selectivity ratio,[22],5.6
same,MIC,Candida albicans,50 µg/mL
same,MIC,[23],25 µg/mL
same,inhibition of growth at 0.78 µg/mL,[24],-24.1%
same,inhibition of growth at 3 µg/mL,Bacillus subtilis [25],-6.11%
same,IC50,[26],2.4 µg/mL
same,IC90,[26],4.2 µg/mL
same,selectivity ratio,[27],5.6
same,inhibition of growth at 1.56 µg/mL,[28],-0.73%
